Measured values: ChEMBL document CHEMBL4043073, “Boronic Acid Modifications Enhance the Anti-Influenza A Virus Activities of Novel Quindoline Derivatives” (J Med Chem, 2017)
Calls of active or inactive are those of the source. The rule behind the calls is not given here.

Columns and labels:
[1] = Selectivity index, ratio of CC50 for MDCK cells to IC50 for Influenza A virus (A/Puerto Rico/8/34(H1N1)) infected in MDCK cells assessed as reduction in virus-induced cytopathic effect; assay type: toxicity, cell-based; settings: dog, read-out: Ratio CC50/IC50
[2] = Antiviral activity against Influenza A virus (A/California/04/2009(H1N1)) infected in MDCK cells assessed as virus yeild reduction preincubated with virus at 37 degC for 1 hr followed by viral infection for 1 hr measured after 3 days by crystal violet staining based plaque assay; assay type: functional, cell-based
How it was run: (§1)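 Plaque reduction: about 50–100 PFU/well of PR8, Cal09 or Minnesota preincubated with compound (0–10 μM) 1 h at 37 °C. Mixture then adsorbed to MDCK monolayers 1 h at 4 °C. Overlay was DMEM with 1.5% agarose, DEAE-dextran and 1 μg/mL TPCK-trypsin for 3 days at 37 °C. Glutaraldehyde fix, crystal violet stain, plaque count; IC50 derived; n = 4.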

Influenza A virus [3] = test: Antiviral activity against Influenza A virus (A/Puerto Rico/8/34(H1N1)) infected in MDCK cells assessed as virus yeild reduction at 10 uM preincubated with virus for 1 hr followed by viral infection for 1 hr measured at 24 hrs post infection by crystal violet staining based plaque assay; assay type: functional, cell-based; settings: A/Puerto Rico/8/1934(H1N1)
How it was run: (§2)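 PR8 (MOI 1.0) preincubated with compound (2.5–10 μM) 1 h at 37 °C, then used to infect MDCK cells. After adsorption, medium with the same compound concentration was added. At 24 h p.i. supernatant virus titer was measured by plaque assay; n = 3.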

Influenza A virus [4] = test: Antiviral activity against Influenza A virus (A/Puerto Rico/8/34(H1N1)) infected in A549 cells assessed as reduction in nuclear import of viral RNP by measuring colocalization with viral NP in cytoplasm at 10 uM preincubated with virus at 37 degC for 1 hr followed by viral adsorption at 4 degC for 1 hr and subsequent infection in A549 cells measured at 2 to 4 hrs post infection by confocal microscopic method; assay type: functional, cell-based; settings: A/Puerto Rico/8/1934(H1N1)
How it was run: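 PR8 (MOI 1.0) pretreated with 10 μM compound 1 h at 37 °C, adsorbed 1 h at 4 °C, then A549 cells were kept in infecting medium with 10 μM compound. Fixed with 4% paraformaldehyde at 2 or 4 h p.i., permeabilised with Triton X-100 and blocked. Anti-NP plus FITC secondary, confocal imaging; nuclear NP intensity per unit area quantified (n = 30 images).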

Influenza A virus [5] = test: Antiviral activity against Influenza A virus (A/Puerto Rico/8/34(H1N1)) infected in MDCK cells assessed as reduction in virus titer at 10 uM preincubated with virus for 1 hr followed by viral infection measured after 24 hrs by crystal violet staining based plaque assay; assay type: functional, cell-based; settings: A/Puerto Rico/8/1934(H1N1); how it was run: as §2
Influenza A virus [6] = test: Antiviral activity against Influenza A virus (A/Puerto Rico/8/34(H1N1)) infected in Kunming mouse assessed as intact columnar epithelium in bronchiole without inflammatory cell infiltration at 10 mg/kg/day, po qd for 4 days by hematoxylin and eosin staining based assay; assay type: functional, organism-based; settings: A/Puerto Rico/8/1934(H1N1)
[7] = (§3) Antiviral activity against Influenza A virus (A/California/04/2009(H1N1)) infected in MDCK cells assessed as reduction in viral HA titer by measuring reduction in chicken RBC […] after 24 hrs by hemagglutination test; assay type: functional, cell-based
How it was run: (§4)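 MDCK cells infected at MOI 3.0 (single-cycle) with PR8, Cal09 or swine H3N2 Minnesota, then treated with compound for 24 h. Supernatant HA titers were read by 2-fold serial dilution with an equal volume of 1% chicken RBCs, 60 min at 4 °C. Expressed as percent of untreated-cell HA titer; IC50 derived; n = 4.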

[8] = tested on: Influenza A virus (A/California/04/2009(H1N1)); test: as §3; assay type: functional, cell-based; how it was run: as §4
Influenza A virus [9] = test: Antiviral activity against Influenza A virus (A/Puerto Rico/8/34(H1N1)) infected in MDCK cells assessed as virus yeild reduction preincubated with virus at 37 degreeC for 1 hr followed by viral infection for 1 hr measured after 3 days by crystal violet staining based plaque assay; assay type: functional, cell-based; settings: A/Puerto Rico/8/1934(H1N1); how it was run: as §1
Canis lupus familiaris [10] = species: Canis lupus familiaris; test: (§5) Inhibition of NFkappaB activation-mediated viral RNA synthesis in MDCK cells infected with Influenza A virus (A/Puerto Rico/8/34(H1N1)) assessed as NF-kB phosphorylation level at 5 uM preincubated with virus for 1 hr followed by viral infection measured after 4 hrs by Western blot method relative to control (reference value: 1.8); assay type: cell-based
How it was run: (§6)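 PR8 (MOI 1.0) pretreated with compound 1 h at 37 °C, then MDCK cells were kept in infecting medium with 5 or 10 μM for 4 h; ribavirin 50 μg/mL as comparator. Lysates were immunoblotted for phospho-ERK1/2, p38, NF-κB or Akt, with β-actin/GAPDH loading controls and AP/NBT-BCIP detection. Densitometry was normalised to uninfected cells (= 1.0); n = 3.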

Influenza A virus [11] = test: Antiviral activity against Influenza A virus (A/Puerto Rico/8/34(H1N1)) infected in MDCK cells assessed as reduction in viral HA titer by measuring reduction in chicken RBC […] after 24 hrs by hemagglutination test; assay type: functional, cell-based; settings: A/Puerto Rico/8/1934(H1N1); how it was run: as §4
Influenza A virus [12] = test: Antiviral activity against Influenza A virus (A/Puerto Rico/8/34(H1N1)) infected in Kunming mouse assessed as survival rate at 10 mg/kg/day, po qd for 7 days measured on day 14 post infection (reference value: 30%); assay type: functional; settings: A/Puerto Rico/8/1934(H1N1)
Canis lupus familiaris [13] = species: Canis lupus familiaris; test: as §5, with “endocytosis” for “RNA synthesis”, “Akt” for “NF-kB”, “1.4)” for “1.8)”; assay type: cell-based; how it was run: as §6
[14] = tested on: Influenza A virus (A/Puerto Rico/8/1934(H1N1)); test: Inhibition of Influenza A virus (A/Puerto Rico/8/34(H1N1)) hemagglutinin mediated chicken erythrocytes aggregation at 10 uM after 60 mins by hemagglutination test; assay type: cell-based
How it was run: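 Hemagglutination inhibition: PR8-induced aggregation of chicken erythrocytes tested with 10 μM compound; anti-HA antibody (0.625–5 μg/mL) as comparator.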

Influenza A virus [15] = test: Antiviral activity against Influenza A virus (A/Puerto Rico/8/34(H1N1)) infected in MDCK cells assessed as virus yeild reduction at 10 uM preincubated with cells for 1 hr followed by viral infection for 1 hr measured at 24 hrs post infection by crystal violet staining based plaque assay; assay type: functional, cell-based; settings: A/Puerto Rico/8/1934(H1N1)
How it was run: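 Time-of-addition on MDCK cells, PR8 MOI 1.0, 10 μM compound. Three arms: cells pretreated before infection; compound present during adsorption 1 h at 4 °C; or compound added after removal of unadsorbed virus. Virus yield at 24 h p.i. by plaque assay; n = 3.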

Influenza A virus [16] = test: Antiviral activity against Influenza A virus (A/swine/Minnesota/02719/2009(H3N2)) infected in MDCK cells assessed as virus yeild reduction preincubated with virus at 37 degC for 1 hr followed by viral infection for 1 hr measured after 3 days by crystal violet staining based plaque assay; assay type: functional, cell-based; how it was run: as §1
Canis lupus familiaris [17] = species: Canis lupus familiaris; test: as §5, with “10” for “5”; assay type: cell-based; how it was run: as §6
Influenza A virus [18] = test: Antiviral activity against Influenza A virus (A/Puerto Rico/8/34(H1N1)) infected in Kunming mouse assessed as pulmonary viral titer reduction at 10 mg/kg/day, po qd for 4 days measured on day 4 post last dose by crystal violet staining based plaque assay; assay type: functional, organism-based; settings: A/Puerto Rico/8/1934(H1N1)
How it was run: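 Female 4-week-old Kunming mice infected intranasally with PR8 (4 HAU/mouse). Oral gavage once daily began 2 h post-inoculation; placebo control. Mice euthanised on day 4; lungs homogenised in PBS and titrated by plaque assay on cell monolayers (agarose overlay, 3 days, crystal violet).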

O=C(Nc1ccccc1Nc1c2ccccc2nc2c1[nH]c1ccccc12)c1cccc(B(O)O)c1
selectivity ratio [1]: 27.9
IC50 [2]: 3.7 µM
Activity (Influenza A virus [3]): Active
Activity (Influenza A virus [4]): Active
IC50 (Influenza A virus [5]): 2.5 µM
Activity (Influenza A virus [6]): Active
IC50 [7]: 4.3 µM
Activity [8]: Dose-dependent effect
IC50 (Influenza A virus [9]): 3.2 µM
fold change (FC) (Canis lupus familiaris [10]): 0.9
Activity (Influenza A virus [11]): Dose-dependent effect
IC50 (Influenza A virus [11]): 2.5 µM
survival at 10 mg/kg/day (Influenza A virus [12]): 90%
fold change (FC) (Canis lupus familiaris [13]): 1.2
inhibition [14]: inactive
Activity (Influenza A virus [15]): inactive
IC50 (Influenza A virus [16]): 2.3 µM
fold change (FC) (Canis lupus familiaris [17]): 0.4
Activity (Influenza A virus [18]): Active
